Reference: ChEMBL document CHEMBL1144538, “Synthesis and pharmacological evaluation of some 3-phenyl-2-substituted-3H-quinazolin-4-one as analgesic, anti-inflammatory agents” (2007)

Assays:
Type in all cases: functional
Mus musculus [1] = assay: Analgesic activity in Wistar Albino mouse at 10 mg/kg, po after 1 hr by tail-flick technique
How it was run: (§1)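 Tail-flick in Wistar albino mice (25–35 g, either sex, randomly selected), compound given orally as suspension in 1% carboxymethyl cellulose; six animals per group. Reaction time read before dosing and after dosing, cut-off 10 s. Percent analgesic activity = (T2 − T1)/(10 − T1) × 100, T1/T2 being pre/post reaction times; mean of n = 6, one-way ANOVA versus control.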

Mus musculus [2] = assay: Analgesic activity in Wistar Albino mouse at 20 mg/kg, po after 2 hrs by tail-flick technique; how it was run: as §1
Mus musculus [3] = assay: Analgesic activity in Wistar Albino mouse at 10 mg/kg, po after 3 hrs by tail-flick technique; how it was run: as §1
Rattus norvegicus [4] = assay: Anti-inflammatory activity against Carrageenan-induced paw oedema rat model at 10 mg/kg after 2 hrs
How it was run: (§2)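 Rat carrageenan paw oedema; compound dosed orally as suspension in 1% carboxymethyl cellulose, six rats per group. Paw volume by mercury displacement plethysmography immediately before and at the stated time after carrageenan injection. Percent oedema inhibition computed from pre/post paw volumes of treated versus vehicle-control rats; one-way ANOVA versus control.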

Mus musculus [5] = assay: Analgesic activity in Wistar Albino mouse at 20 mg/kg, po after 30 mins by tail-flick technique; how it was run: as §1
Mus musculus [6] = assay: Analgesic activity in Wistar Albino mouse at 10 mg/kg, po after 2 hrs by tail-flick technique; how it was run: as §1
Rattus norvegicus [7] = assay: Anti-inflammatory activity against Carrageenan-induced paw oedema rat model at 20 mg/kg after 3 hrs; how it was run: as §2
Mus musculus [8] = assay: Analgesic activity in Wistar Albino mouse at 20 mg/kg, po after 3 hrs by tail-flick technique; how it was run: as §1
Mus musculus [9] = assay: Analgesic activity in Wistar Albino mouse at 20 mg/kg, po after 1 hr by tail-flick technique; how it was run: as §1
Rattus norvegicus [10] = assay: Anti-inflammatory activity against Carrageenan-induced paw oedema rat model at 10 mg/kg after 3 hrs; how it was run: as §2
Rattus norvegicus [11] = assay: Anti-inflammatory activity against Carrageenan-induced paw oedema rat model at 20 mg/kg after 2 hrs; how it was run: as §2
Rattus norvegicus [12] = assay: Anti-inflammatory activity against Carrageenan-induced paw oedema rat model at 10 mg/kg after 30 mins; how it was run: as §2
Rattus norvegicus [13] = assay: Anti-inflammatory activity against Carrageenan-induced paw oedema rat model at 10 mg/kg after 1 hr; how it was run: as §2
Mus musculus [14] = assay: Analgesic activity in Wistar Albino mouse at 10 mg/kg, po after 30 mins by tail-flick technique; how it was run: as §1
Rattus norvegicus [15] = assay: Anti-inflammatory activity against Carrageenan-induced paw oedema rat model at 20 mg/kg after 30 min; how it was run: as §2
Rattus norvegicus [16] = assay: Anti-inflammatory activity against Carrageenan-induced paw oedema rat model at 20 mg/kg after 1 hr; how it was run: as §2

SMILES | Activity (Mus musculus [1]) | Activity (Mus musculus [2]) | Activity (Mus musculus [3]) | Activity (Rattus norvegicus [4]) | Activity (Mus musculus [5]) | Activity (Mus musculus [6]) | Activity (Rattus norvegicus [7]) | Activity (Mus musculus [8]) | Activity (Mus musculus [9]) | Activity (Rattus norvegicus [10]) | Activity (Rattus norvegicus [11]) | Activity (Rattus norvegicus [12]) | Activity (Rattus norvegicus [13]) | Activity (Mus musculus [14]) | Activity (Rattus norvegicus [15]) | Activity (Rattus norvegicus [16])
Cc1ccc(/C=N\Nc2nc3ccccc3c(=O)n2-c2ccccc2)cc1 | 40% | 50% | 33% | 34% | 43% | 40% | 36% | 40% | 47% | 25% | 43% | 28% | 33% | 37% | 38% | 38%
CCC(CC)=NNc1nc2ccccc2c(=O)n1-c1ccccc1 | 55% | 72% | 41% | 39% | 63% | 58% | 36% | 49% | 69% | 32% | 56% | 34% | 35% | 49% | 43% | 52%
O=c1c2ccccc2nc(N/N=C\c2ccc([N+](=O)[O-])cc2)n1-c1ccccc1 | 39% | 47% | 27% | 30% | 38% | 39% | 32% | 33% | 45% | 20% | 36% | 25% | 28% | 34% | 35% | 35%
CCC/C(C)=N/Nc1nc2ccccc2c(=O)n1-c1ccccc1 | 48% | 62% | 33% | 42% | 56% | 50% | 41% | 45% | 62% | 33% | 60% | 35% | 41% | 43% | 46% | 58%
O=c1c2ccccc2nc(N/N=C\c2ccccc2)n1-c1ccccc1 | 38% | 53% | 29% | 35% | 46% | 41% | 26% | 31% | 50% | 29% | 43% | 28% | 32% | 35% | 36% | 40%
O=c1c2ccccc2nc(NN=C2CCCCC2)n1-c1ccccc1 | 40% | 53% | 25% | 36% | 50% | 46% | 35% | 37% | 51% | 27% | 42% | 29% | 33% | 33% | 39% | 42%
COc1ccc(/C=N\Nc2nc3ccccc3c(=O)n2-c2ccccc2)cc1 | 42% | 50% | 30% | 32% | 42% | 43% | 30% | 29% | 49% | 24% | 37% | 28% | 30% | 38% | 33% | 37%
O=C(O)Cc1ccccc1Nc1c(Cl)cccc1Cl [DICLOFENAC] | 43% | 62% | 33% | 39% | 46% | 45% | 42% | 39% | 55% | 33% | 60% | 32% | 38% | 37% | 45% | 52%
CC/C(C)=N/Nc1nc2ccccc2c(=O)n1-c1ccccc1 | 43% | 61% | 31% | 37% | 55% | 50% | 36% | 42% | 59% | 26% | 47% | 32% | 36% | 41% | 38% | 45%
O=c1c2ccccc2nc(NN=C(c2ccccc2)c2ccccc2)n1-c1ccccc1 | 36% | 46% | 29% | 35% | 39% | 41% | 35% | 36% | 41% | 26% | 42% | 27% | 33% | 33% | 36% | 39%
O=C1Nc2ccccc2/C1=N\Nc1nc2ccccc2c(=O)n1-c1ccccc1 | 37% | 55% | 30% | 31% | 47% | 40% | 30% | 35% | 51% | 23% | 39% | 27% | 30% | 36% | 32% | 36%
O=c1c2ccccc2nc(N/N=C\c2ccc(Cl)cc2)n1-c1ccccc1 | 34% | 48% | 27% | 30% | 40% | 42% | 25% | 35% | 45% | 23% | 37% | 26% | 28% | 32% | 29% | 32%
Cc1ccccc1/C=N\Nc1nc2ccccc2c(=O)n1-c1ccccc1 | 39% | 48% | 33% | 33% | 45% | 40% | 30% | 39% | 46% | 28% | 42% | 30% | 32% | 35% | 36% | 39%
O=c1c2ccccc2nc(N/N=C\c2ccccc2Cl)n1-c1ccccc1 | 30% | 42% | 25% | 26% | 37% | 37% | 25% | 36% | 39% | 20% | 35% | 21% | 24% | 29% | 27% | 32%
O=c1c2ccccc2nc(N/N=C\c2ccccc2[N+](=O)[O-])n1-c1ccccc1 | 36% | 49% | 30% | 34% | 42% | 39% | 30% | 39% | 46% | 22% | 36% | 27% | 29% | 35% | 32% | 33%
C/C(=N\Nc1nc2ccccc2c(=O)n1-c1ccccc1)c1ccccc1 | 43% | 57% | 29% | 38% | 50% | 43% | 33% | 36% | 53% | 29% | 46% | 31% | 35% | 38% | 38% | 42%
